For experiment [1], the target named is T1, Protein deacetylase HDAC6 (Homo sapiens, UniProt Q9UBN7).
T1 sequence (Q9UBN7 whole entry): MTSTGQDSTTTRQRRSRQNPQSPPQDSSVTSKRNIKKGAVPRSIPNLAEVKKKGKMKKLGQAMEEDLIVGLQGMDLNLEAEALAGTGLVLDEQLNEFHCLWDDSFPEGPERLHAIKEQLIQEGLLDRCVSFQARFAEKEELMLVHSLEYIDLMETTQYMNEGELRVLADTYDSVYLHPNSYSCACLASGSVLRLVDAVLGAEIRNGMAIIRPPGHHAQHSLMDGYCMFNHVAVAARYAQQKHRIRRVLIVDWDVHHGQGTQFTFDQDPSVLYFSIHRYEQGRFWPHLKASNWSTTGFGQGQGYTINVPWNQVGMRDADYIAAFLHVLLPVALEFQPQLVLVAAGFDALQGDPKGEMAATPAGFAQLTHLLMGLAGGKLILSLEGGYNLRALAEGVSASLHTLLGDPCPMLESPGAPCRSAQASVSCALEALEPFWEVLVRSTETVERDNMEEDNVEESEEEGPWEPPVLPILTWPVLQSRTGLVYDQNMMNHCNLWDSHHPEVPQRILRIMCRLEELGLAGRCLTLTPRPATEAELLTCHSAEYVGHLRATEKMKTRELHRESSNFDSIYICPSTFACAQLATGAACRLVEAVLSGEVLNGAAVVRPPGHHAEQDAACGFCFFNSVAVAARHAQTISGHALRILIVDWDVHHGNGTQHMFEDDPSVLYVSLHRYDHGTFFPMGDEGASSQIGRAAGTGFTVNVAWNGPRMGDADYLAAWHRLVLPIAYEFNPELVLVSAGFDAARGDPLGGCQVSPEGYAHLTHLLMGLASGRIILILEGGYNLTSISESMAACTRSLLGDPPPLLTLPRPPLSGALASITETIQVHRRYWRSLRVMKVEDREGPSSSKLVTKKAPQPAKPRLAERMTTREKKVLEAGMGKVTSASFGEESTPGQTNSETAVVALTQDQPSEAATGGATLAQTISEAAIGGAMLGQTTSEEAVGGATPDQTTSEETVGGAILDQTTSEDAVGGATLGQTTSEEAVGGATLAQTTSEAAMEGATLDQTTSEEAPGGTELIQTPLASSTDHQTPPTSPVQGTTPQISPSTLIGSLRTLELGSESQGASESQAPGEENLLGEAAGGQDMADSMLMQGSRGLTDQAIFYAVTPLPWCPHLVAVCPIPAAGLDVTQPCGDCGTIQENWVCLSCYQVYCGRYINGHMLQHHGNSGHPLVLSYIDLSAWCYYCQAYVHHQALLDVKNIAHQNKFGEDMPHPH
Nature of the experiment: Inhibition of N-terminal GST-tagged recombinant human HDAC6 expressed in baculovirus infected insect cells using RHKK(Ac)AMC as substrate by fluorescence-based assay.

Experiment [2] deals with SEM cells. Description: Inhibition of HDAC6/chymotrypsin-like activity of 20S proteasome in human SEM cells assessed as increase in cleaved PARP expression at 0.1 to 10 uM after 24 hrs by immunoblot assay. The experiment is classed as cell-based. Put shortly:
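Cells exposed for 24 h at indicated concentrations; lysates immunoblotted for acetyl-α-tubulin, acetyl-histone H3, PARP, with GAPDH as loading control.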
Background: A western blot detects proteins with antibodies after separation by electrophoresis.

For experiment [3], the target named is T2, Proteasome Macropain subunit MB1 (Homo sapiens, UniProt P28074).
T2 sequence (P28074 whole entry): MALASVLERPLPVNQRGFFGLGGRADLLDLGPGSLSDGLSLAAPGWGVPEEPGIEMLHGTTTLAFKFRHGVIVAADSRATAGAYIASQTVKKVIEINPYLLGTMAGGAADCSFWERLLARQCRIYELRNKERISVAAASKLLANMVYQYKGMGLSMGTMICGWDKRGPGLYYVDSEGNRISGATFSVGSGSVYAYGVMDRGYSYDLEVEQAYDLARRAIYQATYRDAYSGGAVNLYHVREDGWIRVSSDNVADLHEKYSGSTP
Description: Inhibition of chymotrypsin-like activity of 20S proteasome in human SEM cells using Suc-LLVY aminoluciferin as substrate after 2 hrs by proteasome-Glo assay. The experiment is classed as cell-based.

The target in experiment [4] is Proteasome Macropain subunit (Homo sapiens) (UniProt P49721). Nature of the experiment: Inhibition of trypsin-like activity of 20S proteasome in human HL60 cells at 4 nM to 25 uM using Z-LRR-aminoluciferin as substrate after 2 hrs by proteasome-Glo assay. The experiment is classed as cell-based.
Experiment [5] deals with SEM cells. Description: Cytotoxicity against human SEM cells after 72 hrs by CellTiter-Glo luminescent cell viability assay. The experiment is classed as functional, cell-based. The procedure, abridged:
(§1)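 Inhibitors dispensed in increasing concentrations (50 nM–25 μM) and cells exposed 72 h. Viability read by ATP-dependent luminescence (CellTiter-Glo). Raw data normalized to controls. IC50 obtained by sigmoid dose–response fit with non-linear regression.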
In general terms: In ATP-based viability assays light output follows the ATP content of the culture.

Experiment [6] concerns KCL-22. Description: Cytotoxicity against human KCL22 cells after 72 hrs by CellTiter-Glo luminescent cell viability assay. The class given is functional, cell-based. The following applies: KCL-22, 72 h. Put shortly:
as §1

Experiment [7] deals with SUP-B15. Description: Cytotoxicity against imatinib-resistant human SUP-B15 cells after 72 hrs by CellTiter-Glo luminescent cell viability assay. The experiment is classed as functional, cell-based. The following applies: SUP-B15, 72 h.
The nature of experiment [8]: Cytotoxicity against human BCP-ALL cells derived from patient 3 after 72 hrs by CellTiter-Glo luminescent cell viability assay. The experiment is classed as functional, cell-based.
Experiment [9] concerns SEM cells. Description: Induction of early differentiation of human SEM cells assessed as increase in CD11b expression at IC50 to 2 times IC50 after 72 hrs by FACS analysis. The experiment is classed as functional, cell-based. The procedure, abridged: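 Surface CD11b and CD14 measured by FACS using fluorochrome-coupled monoclonal antibodies with matched isotype controls, after treatment in liquid medium.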
A general note: In flow cytometry, cells or beads pass a laser one at a time.

In experiment [10] the test system is SEM cells. Nature of the experiment: Reduction of colony forming capacity of human SEM cells at IC50 to 2 times IC50 after 48 hrs. The class given is functional, cell-based. The procedure, abridged:
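SEM cells pretreated in liquid medium (methods: 24 h; legend: 48 h), then plated in semisolid methylcellulose-based medium containing compound or control; colonies counted after 14 days.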

Experiment [11] deals with SEM cells. Description: Inhibition of HDAC6/chymotrypsin-like activity of 20S proteasome in human SEM cells assessed as increase in HSP27 protein expression at 0.1 to 10 uM after 18 hrs by Western blot assay. The class given is cell-based. Put shortly:
(§2)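 Cells treated 18 h at indicated concentrations; lysates analysed by western blot for heat shock (Grp94, HSP70, HSP40, HSP27), UPR (BIP, ATF4, ATF6, pJNK) and autophagy (LC3B, p62) proteins.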

Experiment [12] has as its system SEM cells. Description: Inhibition of HDAC6/chymotrypsin-like activity of 20S proteasome in human SEM cells assessed as increase in BIP protein expression at 0.1 to 10 uM after 18 hrs by Western blot assay. The class given is cell-based. Put shortly:
as §2

Experiment [13] concerns SEM cells. Nature of the experiment: Inhibition of HDAC6/chymotrypsin-like activity of 20S proteasome in human SEM cells assessed as decrease in aggresome accumulation at IC50 to 2 times IC50 after 18 hrs by FACS analysis. The class given is cell-based. Put shortly: (§3)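 Cells treated 18 h, then stained with a proteostat aggresome dye plus DNA stain. Imaged by fluorescence microscopy (63X objective) or analysed by FACS, with aggresome propensity factor from relative mean fluorescence intensity.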

The test system of experiment [14] is SEM cells. Nature of the experiment: Inhibition of HDAC6/chymotrypsin-like activity of 20S proteasome in human SEM cells assessed as decrease in aggresome accumulation at IC50 to 2 times IC50 after 18 hrs by fluorescence microscopic method. The class given is cell-based. Put shortly: as §3

The source made the active and inactive calls. The rule behind the calls is not given here.

Proteasome Macropain subunit (Homo sapiens), sequence (P49721 whole entry): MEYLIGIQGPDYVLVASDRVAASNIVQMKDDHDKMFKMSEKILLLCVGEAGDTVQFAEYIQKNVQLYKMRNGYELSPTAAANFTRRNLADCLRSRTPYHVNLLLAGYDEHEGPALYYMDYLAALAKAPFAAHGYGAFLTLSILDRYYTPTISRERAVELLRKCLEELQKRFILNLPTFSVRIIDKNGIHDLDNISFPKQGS

One may read the IC50 as the concentration that inhibits the measured activity by half. Turning to `C[C@H](NC(=O)[C@H](CC(=O)NCC(C)(C)C)NC(=O)c1ccc(C(=O)NO)cc1)C(=O)NCc1ccccc1`, the IC50 in [1] is 270 nM; in experiment [3] it was 394 nM; in [5] it was 890 nM; in experiment [6] it was 3140 nM; in [7], 1830 nM; in experiment [8] it was 5230 nM. In addition, the inhibition entry in experiment [2], in [11], in experiment [12], in experiment [13] and in experiment [14] was “Active” in each case. Besides, in [4], the inhibition result is “inactive”. The result in experiment [9] and in [10] was Active.

For the origin of these results see ChEMBL document CHEMBL4152390, “Discovery of the First-in-Class Dual Histone Deacetylase-Proteasome Inhibitor” (J Med Chem, 2018).
